In ChEMBL document CHEMBL4014338, “Discovery of Small Molecules as Multi-Toll-like Receptor Agonists with Proinflammatory and Anticancer Activities” (J Med Chem, 2017):

Tests used:
[1] = biological target: Toll-like receptor 3 (Homo sapiens) (UniProt O15455); assay: Agonist activity at human TLR3 expressed in HEK293 cells assessed as induction of NF-kB activation-mediated SEAP production at 25 uM after 24 hrs by HTS assay relative to control; assay type: cell-based
Method in brief: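 hTLR3 HEK293 SEAP reporter cells seeded at 5 × 10^4 cells/well for 24 h, exposed to 25 μM for 24 h. Supernatant SEAP detected with QUANTI-Blue (1 h, 37 °C, OD 620 nm). Activation normalized to untreated cells and expressed as fold change.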

HeLa [2] = assay: Induction of apoptosis in human HeLa cells at 10 to 40 uM after 24 hrs by Annexin V-FITC/propidium iodide staining based flow cytometry (reference value: 10%); assay type: functional
Method in brief: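 HeLa cells seeded at 3 × 10^5/well and attached 24 h, treated 24 h with 10, 20, 30 or 40 μM (DMSO or poly I:C 5 μg/mL as controls). Harvested with EDTA-free trypsin, washed twice in PBS, stained with annexin V-FITC/PI, and analyzed by flow cytometry. Early plus late apoptotic percentages reported as mean ± SD of three experiments.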

Toll-like receptor 7 = biological target: T1, Toll-like receptor 7 (Homo sapiens, UniProt Q9NYK1); assay: Agonist activity at human TLR7 expressed in HEK293 cells assessed as induction of NF-kB activation-mediated SEAP production after 24 hrs by HTS assay; assay type: cell-based
T1 sequence (Q9NYK1 whole entry): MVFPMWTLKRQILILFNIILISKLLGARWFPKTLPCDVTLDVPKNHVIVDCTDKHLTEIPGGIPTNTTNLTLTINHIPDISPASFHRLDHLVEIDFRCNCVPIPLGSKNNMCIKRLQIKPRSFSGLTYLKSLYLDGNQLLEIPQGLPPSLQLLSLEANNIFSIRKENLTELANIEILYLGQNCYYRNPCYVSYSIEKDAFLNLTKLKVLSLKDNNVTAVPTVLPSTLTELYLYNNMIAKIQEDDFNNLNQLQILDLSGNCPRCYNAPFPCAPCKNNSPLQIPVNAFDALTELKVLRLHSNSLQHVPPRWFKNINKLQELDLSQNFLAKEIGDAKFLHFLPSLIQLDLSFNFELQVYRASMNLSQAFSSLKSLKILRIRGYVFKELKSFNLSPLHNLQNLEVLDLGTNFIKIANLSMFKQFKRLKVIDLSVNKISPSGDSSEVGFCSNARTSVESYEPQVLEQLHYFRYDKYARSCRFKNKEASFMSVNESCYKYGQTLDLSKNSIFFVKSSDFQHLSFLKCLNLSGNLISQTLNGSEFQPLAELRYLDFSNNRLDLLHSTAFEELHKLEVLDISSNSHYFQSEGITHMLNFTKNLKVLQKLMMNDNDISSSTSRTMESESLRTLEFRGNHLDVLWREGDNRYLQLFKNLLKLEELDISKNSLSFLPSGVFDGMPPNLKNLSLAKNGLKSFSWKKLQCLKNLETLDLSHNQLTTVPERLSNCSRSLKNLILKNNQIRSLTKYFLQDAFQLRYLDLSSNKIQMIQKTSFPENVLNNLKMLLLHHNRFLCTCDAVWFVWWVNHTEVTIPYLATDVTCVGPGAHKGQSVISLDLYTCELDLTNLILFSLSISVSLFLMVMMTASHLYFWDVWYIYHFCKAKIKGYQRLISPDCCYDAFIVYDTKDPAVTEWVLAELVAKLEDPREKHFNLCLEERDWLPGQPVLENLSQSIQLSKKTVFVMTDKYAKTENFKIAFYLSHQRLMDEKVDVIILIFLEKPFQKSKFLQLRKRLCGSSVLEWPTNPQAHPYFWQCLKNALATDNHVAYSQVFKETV
Method in brief: (§1)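 Stable HEK293 lines expressing a single hTLR plus a SEAP reporter, grown in DMEM/10% FBS with selective antibiotics. Seeded at 5 × 10^4 cells/well for 24 h at 37 °C, then treated 24 h. Supernatant mixed with QUANTI-Blue, 1 h at 37 °C, OD 620 nm. Cognate agonists: Pam3CSK4 (TLR2), poly I:C (TLR3), LPS (TLR4), FLA-BS (TLR5), R848 (TLR7). EC50 as mean ± SD.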

Toll-like receptor 4 = Toll-like receptor 4 (Homo sapiens, UniProt O00206); assay: Agonist activity at human TLR4 expressed in HEK293 cells assessed as induction of NF-kB activation-mediated SEAP production after 24 hrs by HTS assay; assay type: cell-based; method in brief: as §1
Toll-like receptor 4, sequence (O00206 whole entry): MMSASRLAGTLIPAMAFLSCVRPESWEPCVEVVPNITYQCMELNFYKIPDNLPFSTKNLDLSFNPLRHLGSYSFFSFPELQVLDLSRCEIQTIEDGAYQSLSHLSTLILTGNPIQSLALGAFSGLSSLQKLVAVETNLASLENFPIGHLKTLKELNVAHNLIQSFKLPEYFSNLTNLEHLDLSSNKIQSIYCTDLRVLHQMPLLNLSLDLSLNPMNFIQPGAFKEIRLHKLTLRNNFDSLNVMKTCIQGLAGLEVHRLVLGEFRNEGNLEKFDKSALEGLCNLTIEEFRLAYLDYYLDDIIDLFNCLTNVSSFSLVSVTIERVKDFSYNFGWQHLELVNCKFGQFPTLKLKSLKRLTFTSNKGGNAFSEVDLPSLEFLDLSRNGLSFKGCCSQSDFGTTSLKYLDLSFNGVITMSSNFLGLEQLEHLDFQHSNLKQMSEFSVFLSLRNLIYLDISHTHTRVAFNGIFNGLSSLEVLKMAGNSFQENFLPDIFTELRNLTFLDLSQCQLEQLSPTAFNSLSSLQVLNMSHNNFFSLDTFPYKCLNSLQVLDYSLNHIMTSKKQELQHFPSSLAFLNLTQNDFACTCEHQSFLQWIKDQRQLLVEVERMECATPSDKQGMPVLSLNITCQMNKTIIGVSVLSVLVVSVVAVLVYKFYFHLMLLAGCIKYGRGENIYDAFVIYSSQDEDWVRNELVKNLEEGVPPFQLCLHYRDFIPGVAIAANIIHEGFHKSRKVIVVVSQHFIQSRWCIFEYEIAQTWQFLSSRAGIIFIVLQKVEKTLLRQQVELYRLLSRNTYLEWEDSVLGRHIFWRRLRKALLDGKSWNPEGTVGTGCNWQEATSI

HMEC = assay: Antiproliferative activity against HMEC after 24 hrs by WST1 assay; assay type: cell-based; settings: Homo sapiens
Method in brief: (§2)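 Cells seeded at 5 × 10^3/well and left 24 h, then given a concentration series for 24, 48 or 72 h. WST-1 reagent added and incubated at 37 °C for 30 min–2 h until color change; absorbance 450 nm. Growth inhibition = (1 − [sample − background]/[control − background]) × 100. IC50 mean ± SD, three cell preparations.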

HeLa [3] = assay: Cell cycle arrest in human HeLa cells assessed as accumulation at S phase at 40 uM after 24 hrs by propidium iodide staining based flow cytometry (reference value: 31%); assay type: functional
HeLa [4] = assay: Antiproliferative activity against human HeLa cells after 48 hrs by WST1 assay; assay type: functional, cell-based; method in brief: as §2
HeLa [5] = assay: Cell cycle arrest in human HeLa cells assessed as accumulation at G0/G1 phase at 30 uM after 24 hrs by propidium iodide staining based flow cytometry (reference value: 52%); assay type: functional
HeLa [6] = assay: Cell cycle arrest in human HeLa cells assessed as accumulation at G2/M phase at 40 uM after 24 hrs by propidium iodide staining based flow cytometry (reference value: 17%); assay type: functional
[7] = biological target: T2, Toll-like receptor 3/8/9 (Homo sapiens) (UniProt O15455+Q9NR96+Q9NR97); assay: Agonist activity at TLR3/TLR8/TLR9 in human THP1 cells assessed as increase in IL-6 mRNA level after 12 hrs by qRT-PCR method; assay type: cell-based
T2 sequence (O15455 whole entry, looked up): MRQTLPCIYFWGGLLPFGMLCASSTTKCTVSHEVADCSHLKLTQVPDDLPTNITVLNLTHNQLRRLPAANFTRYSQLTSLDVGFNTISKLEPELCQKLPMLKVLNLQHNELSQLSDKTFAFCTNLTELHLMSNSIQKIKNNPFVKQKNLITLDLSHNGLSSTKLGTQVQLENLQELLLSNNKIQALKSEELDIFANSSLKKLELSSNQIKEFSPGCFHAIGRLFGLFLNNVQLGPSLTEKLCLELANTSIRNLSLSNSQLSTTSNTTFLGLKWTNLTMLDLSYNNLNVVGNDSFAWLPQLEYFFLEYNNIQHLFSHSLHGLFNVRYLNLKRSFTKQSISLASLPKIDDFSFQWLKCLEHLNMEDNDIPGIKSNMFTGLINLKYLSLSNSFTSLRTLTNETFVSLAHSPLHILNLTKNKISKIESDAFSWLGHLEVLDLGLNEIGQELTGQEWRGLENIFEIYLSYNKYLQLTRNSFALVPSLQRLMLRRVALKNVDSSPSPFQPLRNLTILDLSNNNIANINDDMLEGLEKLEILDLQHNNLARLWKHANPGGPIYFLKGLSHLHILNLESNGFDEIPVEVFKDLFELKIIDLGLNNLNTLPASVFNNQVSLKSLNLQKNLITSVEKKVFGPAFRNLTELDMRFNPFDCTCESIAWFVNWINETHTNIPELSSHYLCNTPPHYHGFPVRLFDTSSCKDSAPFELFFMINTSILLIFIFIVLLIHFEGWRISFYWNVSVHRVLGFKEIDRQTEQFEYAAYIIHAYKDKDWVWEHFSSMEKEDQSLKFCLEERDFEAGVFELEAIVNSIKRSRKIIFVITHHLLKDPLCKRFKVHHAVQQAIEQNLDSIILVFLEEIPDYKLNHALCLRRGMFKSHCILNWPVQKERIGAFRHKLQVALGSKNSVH
T2 sequence (Q9NR96 whole entry, looked up): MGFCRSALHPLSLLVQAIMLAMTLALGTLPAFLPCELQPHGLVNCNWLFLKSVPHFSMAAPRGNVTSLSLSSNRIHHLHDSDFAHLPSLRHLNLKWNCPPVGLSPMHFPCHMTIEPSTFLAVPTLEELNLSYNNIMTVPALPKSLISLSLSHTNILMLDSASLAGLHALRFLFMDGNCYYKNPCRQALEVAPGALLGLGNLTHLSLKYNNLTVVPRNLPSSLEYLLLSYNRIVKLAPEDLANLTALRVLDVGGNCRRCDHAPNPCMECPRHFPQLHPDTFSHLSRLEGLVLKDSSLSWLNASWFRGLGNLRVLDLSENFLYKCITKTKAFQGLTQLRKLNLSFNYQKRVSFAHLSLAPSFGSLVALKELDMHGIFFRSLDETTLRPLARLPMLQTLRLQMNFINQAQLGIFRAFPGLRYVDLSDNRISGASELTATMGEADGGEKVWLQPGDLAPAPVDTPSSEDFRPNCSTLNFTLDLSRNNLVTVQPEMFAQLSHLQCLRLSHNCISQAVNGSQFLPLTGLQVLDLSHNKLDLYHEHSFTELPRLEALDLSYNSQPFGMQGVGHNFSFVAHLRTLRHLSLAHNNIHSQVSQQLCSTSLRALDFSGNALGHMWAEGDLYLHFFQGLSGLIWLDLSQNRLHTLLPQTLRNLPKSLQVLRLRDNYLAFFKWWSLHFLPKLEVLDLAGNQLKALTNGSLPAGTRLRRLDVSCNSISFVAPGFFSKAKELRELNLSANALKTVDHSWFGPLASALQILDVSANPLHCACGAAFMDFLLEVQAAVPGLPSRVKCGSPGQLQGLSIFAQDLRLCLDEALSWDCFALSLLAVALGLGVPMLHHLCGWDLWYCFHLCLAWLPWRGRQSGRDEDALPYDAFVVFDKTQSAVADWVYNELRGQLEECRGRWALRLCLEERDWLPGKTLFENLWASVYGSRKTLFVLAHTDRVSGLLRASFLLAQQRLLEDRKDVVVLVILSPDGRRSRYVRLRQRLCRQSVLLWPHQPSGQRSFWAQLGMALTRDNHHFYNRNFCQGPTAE
T2 sequence (Q9NR97 whole entry, looked up): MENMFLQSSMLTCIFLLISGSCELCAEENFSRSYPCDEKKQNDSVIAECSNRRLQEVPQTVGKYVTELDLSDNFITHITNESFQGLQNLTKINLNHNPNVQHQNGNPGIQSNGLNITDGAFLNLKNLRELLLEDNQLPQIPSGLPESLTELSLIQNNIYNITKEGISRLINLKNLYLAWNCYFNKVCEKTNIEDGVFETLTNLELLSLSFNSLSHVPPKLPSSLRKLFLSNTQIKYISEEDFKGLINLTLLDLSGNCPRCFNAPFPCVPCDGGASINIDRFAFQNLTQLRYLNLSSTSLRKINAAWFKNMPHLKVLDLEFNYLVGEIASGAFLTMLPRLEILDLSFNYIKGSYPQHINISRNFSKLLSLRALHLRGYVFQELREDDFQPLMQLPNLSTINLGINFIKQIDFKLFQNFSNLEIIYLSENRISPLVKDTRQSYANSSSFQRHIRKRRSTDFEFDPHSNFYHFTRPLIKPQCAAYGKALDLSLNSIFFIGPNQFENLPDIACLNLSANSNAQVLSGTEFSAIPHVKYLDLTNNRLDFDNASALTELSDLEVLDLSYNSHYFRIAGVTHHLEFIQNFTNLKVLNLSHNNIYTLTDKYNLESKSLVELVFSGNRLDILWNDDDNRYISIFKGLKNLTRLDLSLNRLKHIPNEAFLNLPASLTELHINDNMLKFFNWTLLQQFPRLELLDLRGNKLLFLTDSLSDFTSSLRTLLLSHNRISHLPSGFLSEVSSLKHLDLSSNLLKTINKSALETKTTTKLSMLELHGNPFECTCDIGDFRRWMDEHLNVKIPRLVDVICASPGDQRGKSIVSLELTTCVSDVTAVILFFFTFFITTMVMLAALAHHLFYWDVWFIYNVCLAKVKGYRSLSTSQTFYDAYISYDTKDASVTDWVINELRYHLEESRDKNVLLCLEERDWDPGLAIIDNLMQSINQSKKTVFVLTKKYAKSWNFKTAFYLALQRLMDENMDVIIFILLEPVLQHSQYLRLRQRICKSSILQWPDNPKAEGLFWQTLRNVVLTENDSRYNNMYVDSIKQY
Method in brief: (§3)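 THP-1 cells (1.5 × 10^6/well) differentiated with PMA (20 nM) for 2 days, then 24 h in fresh RPMI 1640; nonadherent cells removed. Treated with indicated compound concentrations for 12 h, washed with PBS, and mRNA measured by qRT-PCR. Expressed as fold change versus untreated control, poly I:C (5 μg/mL) as reference. Mean ± SD of three independent experiments.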

HeLa [8] = assay: Cell cycle arrest in human HeLa cells assessed as accumulation at S phase at 20 uM after 24 hrs by propidium iodide staining based flow cytometry (reference value: 31%); assay type: functional
[9] = biological target: T2, Toll-like receptor 3/8/9 (Homo sapiens); assay: Agonist activity at TLR3/TLR8/TLR9 in human THP1 cells assessed as increase in IL-8 mRNA level after 12 hrs by qRT-PCR method; assay type: cell-based; method in brief: as §3

Toll-like receptor 3 (Homo sapiens), sequence (O15455 whole entry): as the sequence (O15455 whole entry, looked up) above

`O=[N+]([O-])c1ccc(COc2cc3c(cc2OCc2ccc([N+](=O)[O-])cc2)OC2(C=C3)CCOCC2)cc1` was tested, and the fold change (FC) [1] was 13.9, the Activity (HeLa [2]) was 17% and the EC50 (Toll-like receptor 7) was greater than 100 µM. For the same molecule, the EC50 (Toll-like receptor 4) was greater than 100 µM, the IC50 (HMEC) was greater than 100 µM and the Activity (HeLa [3]) was 41%. For the same molecule, the Activity (HeLa [4]) was “Dose-dependent effect”, the IC50 (HeLa [4]) was 15.8 µM and the Activity (HeLa [5]) was 41%. For the same molecule, the Activity (HeLa [6]) was 19%, the Activity [7] was “Dose-dependent effect” and the Activity (HeLa [8]) was 37%. The Activity [9] was “Dose-dependent effect”.
